MrgX1 agonist: human MrgX1 receptor agonism, primary screen; Q96LB2; MrgX1-HEK293 cells, Fluo-4 calcium fluorescence, agonist mode; hits give high values; B-score at 10 µM; hit rate 0.44% among 310,000;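 active = calcium response B-score plate-corrected fluorescence ratio at least 3 library SD, with starting fluorescence B-score inside 5 SD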
Target sequence (Q96LB2 whole entry, looked up): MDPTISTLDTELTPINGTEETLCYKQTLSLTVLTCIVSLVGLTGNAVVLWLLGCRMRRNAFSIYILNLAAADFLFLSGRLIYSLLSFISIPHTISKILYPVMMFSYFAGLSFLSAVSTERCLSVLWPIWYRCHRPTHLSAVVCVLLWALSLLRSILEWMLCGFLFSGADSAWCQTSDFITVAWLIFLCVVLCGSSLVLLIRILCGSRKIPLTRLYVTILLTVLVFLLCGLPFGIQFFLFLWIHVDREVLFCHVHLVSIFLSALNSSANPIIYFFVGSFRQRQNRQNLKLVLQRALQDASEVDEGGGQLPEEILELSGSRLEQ
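System: HEK293 cells stably expressing human MrgX1 receptor; Dosing: test compound in the initial addition of three; Schedule: overnight plating, then 30 min 37 °C plus 30 min room-temperature dye loading; Detection: kinetic calcium dye fluorescence, Fluo-4 NW; Controls: per-plate positive and negative controls for Z′ factor.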
MrgX1 allo act: human MrgX1 positive allosteric modulation, primary screen. MrgX1-HEK293, Fluo-4 calcium flux, FDSS; hits give high values. B-score at 10 µM. hit rate 0.63% among 310,000. AID 588675;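 active = plate-corrected calcium response at least 3 library SD above typical, normal starting fluorescence, not activating the receptor alone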;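 note: compound read alongside a low EC10 to EC30 dose of BAM8-22 agonist; peak minus trough fluorescence over baseline measured at the second addition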
MrgX1 antagonist: human MrgX1 receptor antagonism, primary screen | Q96LB2 | MRGX1-HEK293 calcium flux, Fluo-4, BAM8-22 antagonism; hits give low values | B-score at 10 µM | hit rate 1.3% among 310,000 | AID 588676;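 active = calcium-response B-score plate-corrected more than 3 library SD below zero, starting fluorescence within 5 deviations, no agonist response on first addition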;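 note: peak minus trough fluorescence over baseline after final BAM8-22 challenge near maximal dose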
RGS4 block: human RGS4 inhibition; P49798; AID 463165; hit rate 0.45% among 310,000; HEK293 M3R/RGS4 inducible, Fluo-4 calcium flux; hits give high values; triggered by carbachol at its EC20; B-score at 10 µM;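 active = B-score, a plate-corrected calcium signal, over three deviations above library mean, with baseline fluorescence within five deviations of library mean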;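 note: RGS4 expression induced by doxycycline in cells with stable M3 receptor; B-score is computed from the integrated fluorescence ratio over baseline after carbachol; higher B-score means a larger calcium signal and so more RGS4 inhibition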
Target sequence (P49798 whole entry, looked up): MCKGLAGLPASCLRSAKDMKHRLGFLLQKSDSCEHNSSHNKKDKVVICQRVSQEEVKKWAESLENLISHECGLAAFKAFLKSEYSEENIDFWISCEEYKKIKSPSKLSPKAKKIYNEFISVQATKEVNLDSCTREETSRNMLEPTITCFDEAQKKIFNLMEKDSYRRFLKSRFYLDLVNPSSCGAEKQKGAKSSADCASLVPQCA
RGS4 pot: potentiators or activators of RGS4; HEK293 M3R/inducible RGS4, carbachol calcium flux Fluo4; hits give low values; B-score at 10 µM; hit rate 0.92% among 310,000; AID 463111;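 active = B-score of the integrated calcium signal more than 4 SD below the library mean, with starting fluorescence not abnormally high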;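 note: negative B-score means reduced calcium response which marks RGS4 activation or potentiation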
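Assay system: Inducible-RGS4 HEK293 cells carrying M3 receptor | Schedule: Compound preincubation 20 min at room temperature before agonist | Signal: Kinetic calcium fluorescence imaging with Fluo4-AM dye, 2 µM | Read-out basis: B score from integrated fluorescence ratio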
MrgX1 ant reconf: human MrgX1 receptor antagonism, re-confirmation screen; shares compounds with MrgX1 antagonist; remaining BAM8-22 calcium response % of control (hits give low values), % at 10 µM; MrgX1-HEK293, BAM8-22 calcium flux, Fluo-4; hits give low values; hit rate 19% among 2,300;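 active = remaining agonist calcium response no higher than 100% minus 3 SD of agonist-only control wells, with starting fluorescence near control levels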;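 note: agonist BAM8-22 given at a near maximal EC90 to ECmax level; peak minus minimum fluorescence divided by baseline after agonist addition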
HEK293 Ca flux: MrgX1 antagonist counter-screen hit in parental HEK293 cells | hit rate 2% among 4,000 | fluorescence ratio F(max-min)/F0 at 10 µM | shares compounds with MrgX1 antagonist | Fluo-4 calcium fluorescence, FDSS;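 active = duplicate-averaged calcium fluorescence ratio at least three times the standard deviation of buffer wells, a nonspecific response in parental cells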
HEK293 Ca counter: MrgX1 allosteric activator counter-screen hit in parental HEK293 cells; fluorescence ratio F(max-min)/F0 at 10 µM; parental HEK293 calcium flux, Fluo-4 fluorescence ratio; hits give high values; shares compounds with MrgX1 antagonist; AID 624114; hit rate 0.4% among 4,000;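 active = calcium fluorescence ratio, averaged over duplicates, at least 3 SD of the buffer-well ratio, meaning a nonspecific response in receptor-free cells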;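 note: untransfected parental HEK293 lacking MrgX1 used as counterscreen for MrgX1 allosteric activators; fluorescence change taken during the second addition on a kinetic imager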
HEK293 Ca cntr2: counter-screen for MrgX1 activators: effect in parental HEK293 cells; fluorescence ratio F(max-min)/F0 at 10 µM; AID 624115; hit rate 8.7% among 4,000; Fluo-4 calcium fluorescence (FDSS); hits give high values; shares compounds with MrgX1 antagonist;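 active = calcium fluorescence ratio at least three times the spread of buffer wells, meaning a non-specific response in parental cells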
* = called active by the depositor; i = inactive; nt = no result given. Rows were chosen to be rich in hits. Some 3.5% of all compounds tested hit in one or more screens of this group.

SMILES | MrgX1 agonist | MrgX1 allo act | MrgX1 antagonist | RGS4 block | RGS4 pot | MrgX1 ant reconf | HEK293 Ca flux | HEK293 Ca counter | HEK293 Ca cntr2
c1ccc(N2CC[N+]3(CCCC3)CC2)nc1 | i | i | i | i | i | nt | nt | nt | nt
Nc1ncnc2c1ncn2[C@@H]1O[C@H](CO)[C@@H](O)[C@@H]1O | i | i | i | i | i | nt | nt | nt | nt
Cc1ccc(NC(=O)N2CCN(C(=O)C3CCCO3)CC2)cc1 (stereo not given) | i | i | -5.87* | i | i | i | i | i | i
CCOc1ccccc1CNC(=O)c1cc2oc3ccccc3c2n1C | i | i | i | i | i | nt | nt | nt | nt
CCc1cc(=O)oc2cc(C)cc(OCC(=O)N3CCC(C(=O)O)CC3)c12 | i | i | i | i | i | nt | nt | nt | nt
COc1cccc(CC2(CO)CCCN(Cc3cn[nH]c3-c3ccccc3)C2)c1 (stereo not given) | i | i | -5.01* | i | i | 72.3%* | i | i | i
CN1CCc2c(sc3c2C(=O)NC(c2ccccc2)N3)C1 (stereo not given) | i | i | -9.47* | i | i | i | i | i | i
O=C(CSc1nc2ccccc2c(=O)n1-c1ccccc1)c1c[nH]c2ccccc12 | i | i | -5.97* | i | i | i | i | i | i
O=C(NNC(=S)NC(=O)c1ccccc1[N+](=O)[O-])c1ccccc1[N+](=O)[O-] | i | i | i | i | i | nt | nt | nt | nt
Cc1cccc2sc(NC(=O)c3ccc(Cl)s3)nc12 | i | i | -7.13* | i | i | i | i | i | i
CCCn1nc(C(=O)NNC(=O)CSC(C)C(=O)Nc2cc(C)on2)c2ccccc2c1=O (stereo not given) | i | i | i | i | i | nt | nt | nt | nt
CCOC(=O)c1sc(=NC(=O)CCS(=O)(=O)c2ccccc2)n(C)c1C | i | i | -5.66* | i | i | i | i | i | i
O=C(O)Cn1nc(-c2ccccc2)cc1-c1ccccc1 | i | i | -5.63* | i | i | i | i | i | i
C(=N\n1cnnc1)/c1ccc2ncccc2c1 | i | i | -4.66* | i | i | i | i | i | i
Nc1nc(/C=C/c2cccnc2)nc(-c2ccccc2O)n1 | i | i | -4.81* | i | i | i | i | i | i
CCc1c(C)nc(SCC(N)=O)c(C#N)c1C | i | i | -5.65* | i | i | i | i | i | i
COc1ccc(CCNC(=O)c2cc(-c3ccc(Cl)c(Cl)c3)oc2C)cc1 | i | i | i | i | i | nt | nt | nt | nt
Cc1cc(C)c2sc(N(CCCN(C)C)C(=O)c3ccc(S(=O)(=O)N4CCCc5ccccc54)cc3)nc2c1 | i | i | i | i | i | nt | nt | nt | nt
S=C(Nc1ccc(Cc2ccncc2)cc1)Nc1cccc(Cl)c1 | i | i | i | i | i | nt | nt | nt | nt
Cc1ccc(C)c(Oc2cc(NN3CCCCC3)c([N+](=O)[O-])cc2[N+](=O)[O-])c1 | i | i | i | i | i | nt | nt | nt | nt
Cc1ccc(NC(=O)CN(C)C(=O)CSc2nnc(C(F)(F)F)n2C)cc1 | i | i | i | i | i | nt | nt | nt | nt
CC[C@H](C)[C@@H](C(=O)NCCCCCCCCCCC(=O)N1CCN(C(=O)OC(C)(C)C)CC1)n1cc(CCCCCNC(=O)OC(C)(C)C)nn1 | i | i | -12.5* | nt | nt | 43.9%* | i | i | i
COc1cc(SC)ccc1C(=O)Nc1c(C)cccc1C | i | i | i | i | i | nt | nt | nt | nt
CCOC(=O)c1ccc(NC(=O)CN2CCN(C(=O)C3CCCO3)CC2)cc1 (stereo not given) | i | i | -6.33* | i | i | i | i | i | i
COC(=O)c1c(N)sc(C(C)=O)c1C | i | i | -8.36* | i | i | i | i | i | i
SMILES | MrgX1 agonist | MrgX1 allo act | MrgX1 antagonist | RGS4 block | RGS4 pot | MrgX1 ant reconf | HEK293 Ca flux | HEK293 Ca counter | HEK293 Ca cntr2
CC(C)C(=O)N1CCN(c2ccccc2NC(=S)NC(=O)Cc2ccccc2)CC1 | i | i | i | i | i | nt | nt | nt | nt
CCN1c2ccccc2-c2nc3ccccc3n2C1c1cccs1 (stereo not given) | i | i | -6.13* | i | i | i | i | i | i
CC1CN(C(=O)c2cccc(Oc3ccccc3)c2)CC(C)O1 (stereo not given) | i | i | -4.67* | i | i | i | i | i | i
COc1cccc(CN(C)C(=O)c2cc(COc3c(F)cccc3F)on2)c1 | i | i | i | i | i | nt | nt | nt | nt
COc1cc2ccccc2nn1 | i | i | i | i | i | nt | nt | nt | nt
COCCn1c(SCC(=O)N2CC(=O)Nc3ccccc32)nnc1-c1ccoc1C | i | i | -10.9* | i | i | i | i | i | i
CCOC(=O)c1cnc(-n2nc(C)cc2C)nc1NC1CCCC1 | i | i | -4.69* | i | i | i | i | i | i
CCC(C)(C)n1nnnc1C(c1ccc2ncccc2c1)N1CCCC(C)C1 (stereo not given) | i | i | -6.33* | i | i | i | i | i | i
CCOC(=O)Cc1csc(NC(=S)NC(=O)c2cc(OC)c(OC)c(OC)c2)n1 | i | i | i | i | i | nt | nt | nt | nt
Cc1ccc(NNC(=O)Nc2ccc(Cl)cc2)nn1 | i | i | i | i | i | nt | nt | nt | nt
COCCn1nnnc1C(c1cccs1)N1CCN(c2cc(C)ccc2C)CC1 (stereo not given) | i | i | -10.1* | i | i | i | i | i | i
CCCOc1ccc(OCCCCNC(C)CC)cc1 (stereo not given) | i | i | i | i | i | nt | nt | nt | nt
CC(=O)Nc1ccc(S(=O)(=O)NCC2CCC(C(=O)N3CC(C)CC(C)C3)CC2)cc1 (stereo not given) | i | i | i | i | i | nt | nt | nt | nt
Cc1ccc(N2C(=O)N(CC(=O)Nc3ccc(C)cc3Cl)C(=O)C2C)cc1 (stereo not given) | i | i | -10* | i | i | 76.9%* | i | i | i
